Test [1] has as its system Mycobacterium avium subsp. paratuberculosis. Briefly: Antituberculosis activity against Mycobacterium paratuberculosis B213 isolated from bovine assessed as minimum drug level required for killing after 56 days by MGIT 960 susceptibility test. Format: functional. The essentials:
(§1)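 10^5 to 10^6 CFU from single-cell suspensions inoculated in duplicate into MGIT ParaTB medium with supplement and egg yolk. Drugs were at final 0.5–64.0 μg/ml, with 128.0 μg/ml added for some strains. Tubes were incubated at 37°C in MGIT 960. Inhibition is the lowest concentration giving a time to detection longer than a drug-free 1:100 inoculum control. Killing is no positive signal through 56 days.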

Test [2] has the same test system. Description: Antituberculosis activity against Mycobacterium paratuberculosis UCF-4 isolated from Crohn's disease patient assessed as minimum drug level required for killing after 56 days by MGIT 960 susceptibility test. In kind it is functional. Summed up: as §1
Test [3] shares this test system. Description: Antituberculosis activity against Mycobacterium paratuberculosis JTC303 isolated from bovine assessed as minimum drug level required for killing after 56 days by MGIT 960 susceptibility test. In kind it is functional. Summed up:
as §1

Test [4] has the same test system. Briefly: Antituberculosis activity against Mycobacterium paratuberculosis ATCC 19698 isolated from bovine assessed as minimum drug level resulting in no detectable growth at 10^6 CFU of inoculum after 56 days by MGIT 960 susceptibility test. In kind it is functional. Summed up: (§2)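 M. paratuberculosis ATCC 19698 at 10^6 CFU per MGIT ParaTB tube in duplicate, drugs at final 1.0–64.0 μg/ml, 37°C in MGIT 960. Inhibition is the lowest concentration whose time to detection exceeds the 1:100 diluted-inoculum solvent control. No detectable growth means the tube never signals positive through 56 days.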

Test [5] shares this test system. Description: Antituberculosis activity against Mycobacterium paratuberculosis UCF-7 isolated from Crohn's disease patient assessed as minimum drug level required for killing after 56 days by MGIT 960 susceptibility test. Format: functional. The essentials: as §1
For test [6], the system named is Mycobacterium avium. Briefly: Antituberculosis activity against Mycobacterium avium ATCC 35712 isolated from chicken assessed as minimum drug level required for killing after 56 days by MGIT 960 susceptibility test. Format: functional. Summed up: as §1
Test [7] deals with Mycobacterium avium subsp. paratuberculosis. Briefly: Antituberculosis activity against Mycobacterium paratuberculosis B238 isolated from bovine assessed as minimum drug level required for killing after 56 days by MGIT 960 susceptibility test. In kind it is functional. The essentials:
as §1

The test system is the same in test [8]. Description: Antituberculosis activity against Mycobacterium paratuberculosis ATCC 19698 isolated from bovine assessed as lowest drug level producing inhibition at 10^6 CFU of inoculum by MGIT 960 susceptibility test. In kind it is functional. Summed up: as §2
For test [9] the test system is unchanged. Briefly: Antituberculosis activity against Mycobacterium paratuberculosis UCF-7 isolated from Crohn's disease patient assessed as colony counts at 4 ug after 12 days by MGIT 960 susceptibility test. Format: functional.
Test [10] has the same test system. Briefly: Antituberculosis activity against Mycobacterium paratuberculosis UCF-5 isolated from Crohn's disease patient assessed as minimum drug level required for inhibition by MGIT 960 susceptibility test. Format: functional. Summed up:
as §1

Test [11] has as its system Mycobacterium avium. Description: Antituberculosis activity against Mycobacterium avium ATCC 35712 isolated from chicken assessed as minimum drug level required for inhibition by MGIT 960 susceptibility test. In kind it is functional. Summed up: as §1
Test [12] has as its system Mycobacterium avium subsp. paratuberculosis. Briefly: Antituberculosis activity against Mycobacterium paratuberculosis UCF-7 isolated from Crohn's disease patient assessed as minimum drug level required for inhibition by MGIT 960 susceptibility test. In kind it is functional. Summed up:
as §1

For test [13] the test system is unchanged. Briefly: Antituberculosis activity against Mycobacterium paratuberculosis B238 isolated from bovine assessed as minimum drug level required for inhibition by MGIT 960 susceptibility test. In kind it is functional. Summed up: as §1
The test system is the same in test [14]. Description: Antituberculosis activity against Mycobacterium paratuberculosis B213 isolated from bovine assessed as minimum drug level required for inhibition by MGIT 960 susceptibility test. Format: functional. Summed up: as §1
Test [15] has the same test system. Briefly: Antituberculosis activity against Mycobacterium paratuberculosis B236 isolated from bovine assessed as minimum drug level required for inhibition by MGIT 960 susceptibility test. In kind it is functional. Summed up:
as §1

For test [16] the test system is unchanged. Description: Antituberculosis activity against Mycobacterium paratuberculosis JTC303 isolated from bovine assessed as minimum drug level required for inhibition by MGIT 960 susceptibility test. In kind it is functional. The essentials:
as §1

For test [17] the test system is unchanged. Description: Antituberculosis activity against Mycobacterium paratuberculosis B236 isolated from bovine assessed as minimum drug level required for killing after 56 days by MGIT 960 susceptibility test. Format: functional. Summed up:
as §1

Test [18] has the same test system. Description: Antituberculosis activity against Mycobacterium paratuberculosis UCF-4 isolated from Crohn's disease patient assessed as minimum drug level required for inhibition by MGIT 960 susceptibility test. Format: functional. The essentials: as §1
The test system is the same in test [19]. Briefly: Antituberculosis activity against Mycobacterium paratuberculosis UCF-5 isolated from Crohn's disease patient assessed as minimum drug level required for killing after 56 days by MGIT 960 susceptibility test. Format: functional. The essentials: as §1
Test [20] shares this test system. Description: Antituberculosis activity against Mycobacterium paratuberculosis ATCC 19698 isolated from bovine assessed as lowest drug level producing inhibition at 10^6 CFU of inoculum by agar counting method. In kind it is functional. Summed up: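 ATCC 19698 at 10^6 CFU was exposed to drug (1.0–64.0 μg/ml) in MGIT ParaTB medium at 37°C. Aliquots taken at 3 and 5 days were centrifuged, resuspended in PBS and declumped with glass beads. Serial dilutions were plated in quadruplicate on 7H10/OADC/mycobactin J and counted after 8 weeks. Inhibition is the lowest concentration giving a 2 log10 (99%) CFU reduction.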

Test [21] shares this test system. Briefly: Antituberculosis activity against Mycobacterium paratuberculosis ATCC 19698 isolated from bovine assessed as viability after 5 to 8 days by standard plate count method.
The test system is the same in test [22]. Briefly: Antituberculosis activity against Mycobacterium paratuberculosis UCF-7 isolated from Crohn's disease patient assessed as colony counts at 2 ug after 12 days by MGIT 960 susceptibility test. In kind it is functional.

In the case of `O=C(O)c1cn(C2CC2)c2cc(N3CCNCC3)c(F)cc2c1=O` [CIPROFLOXACIN], the Activity in test [1] came to 16 µg/mL; in [2], 4 µg/mL; in test [3], 8 µg/mL; in test [4], 32 µg/mL; in test [5], 4 µg/mL; in test [6], 64 µg/mL. Besides, the Activity in [7] stood at 16 µg/mL; in test [8], 1 µg/mL; in test [10], 2 µg/mL; in [11], 16 µg/mL; in [12] it was 1 µg/mL; in [13], 4 µg/mL. For the same molecule, the Activity is 4 µg/mL in test [14]; 4 µg/mL in test [15]; 2 µg/mL in test [16]; 16 µg/mL in [17]; 1 µg/mL in test [18]; 4 µg/mL in [19]. Moreover, the Activity in test [20] was 1 µg/mL. Besides, the log10CFU/ml in test [9] was 0.76; in [21], 1; in test [22] it was 1.98.

These data come from ChEMBL document CHEMBL1151475, “Thiopurine drugs azathioprine and 6-mercaptopurine inhibit Mycobacterium paratuberculosis growth in vitro” (2008).
